According to ChEMBL document CHEMBL1138699, “Design, synthesis, and biological evaluation of the first selective nonpeptide AT2 receptor agonist” (J Med Chem, 2004):
Each block holds one compound with its values, some of them ahead of it.

Legend:
Rattus norvegicus [1] = species on record: Rattus norvegicus; test: Compound was tested for its ability to rise duodenal alkaline secretion in rats was determined; assay type: functional
Method in brief: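 Anaesthetized (pentobarbital ip 60 mg/kg, then 30 mg kg-1 h-1) nonfasted male Sprague-Dawley rats at 38 °C. Isolated duodenal segment with bile duct diverted, perfused with recirculating isotonic saline. HCO3- output pH-stat titrated to pH 7.4 with 0.02 M HCl. Intravenous infusion; net change is the 30-45 min value minus the last 15 min basal. Mean ± SEM, n = 5; ANOVA with Bonferroni.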

[2] = Bioavailability after oral administration in rat was determined; range is 20-30; assay type: ADME, organism-based; conditions: in vivo, read-out: Bioavailabiility
Method in brief: (§1)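 Male Sprague-Dawley rats (ca. 6-7 weeks), triplicate groups; oral gavage at 30, 100 and 300 µg/kg and single iv tail-vein bolus at 30 µg/kg. Tail-vein blood at 30 min and 1, 2, 4, 6, 8, 24 h, heparinized plasma, acetonitrile precipitation, LC-MS/MS (positive-ion SRM 476.3→293.2). Bioavailability from AUC0-8h rather than AUC0-∞.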

NG108-15 [3] = test: Concentration of compound required to induce cell death of mouse neuroblastoma and rat glioma hybrid NG 108-15 cells was determined; assay type: functional
Method in brief: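 NG108-15 neuroblastoma × glioma hybrid cells (passage 7-30) were grown in DMEM with 10% FBS, HAT supplement and gentamycin at 37 °C under 7% CO2. They were treated 24 h after plating, with compound added daily, at 1 pM to 1 µM for 3 days. Cell death was judged by phase-contrast microscopy and micrographs.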

NG108-15 [4] = test: Concentration of compound required to induce neurite outgrowth in mouse neuroblastoma and rat glioma hybrid NG 108-15 cells was determined; assay type: functional
Method in brief: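 NG108-15 cells (passage 7-30) in DMEM/10% FBS/HAT at 37 °C, 7% CO2, plated at 3 × 10^4 cells per 35 mm dish. First stimulation 24 h after plating, agonist given daily over 1 pM-1 µM for 3 days. Phase-contrast scoring: a neurite longer than the cell body counts as positive. At least 140 cells, three independent experiments.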

Rattus norvegicus [5] = test: Concentration of compound required to stimulate secretion of duodenal alkaline secretion in rats when administered intralbuminally was determined; assay type: functional
Method in brief: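 Same anaesthetized Sprague-Dawley duodenal pH-stat preparation (saline perfusate titrated to pH 7.4 with 0.02 M HCl). Here the agonist went into the intraluminal perfusate at 100 µM, with PD 123,319 at 150 µM intraluminally for antagonism. Net change over basal at 30-45 min; n = 5.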

[6] = biological target: T1, Angiotensin II receptor (AT-1) type-1 (Rattus norvegicus, UniProt P29089+P25095); test: Displacement of [125I]-Ang II from rat liver membrane angiotensin II type 1 (AT1) receptor
T1 sequence (P29089 whole entry): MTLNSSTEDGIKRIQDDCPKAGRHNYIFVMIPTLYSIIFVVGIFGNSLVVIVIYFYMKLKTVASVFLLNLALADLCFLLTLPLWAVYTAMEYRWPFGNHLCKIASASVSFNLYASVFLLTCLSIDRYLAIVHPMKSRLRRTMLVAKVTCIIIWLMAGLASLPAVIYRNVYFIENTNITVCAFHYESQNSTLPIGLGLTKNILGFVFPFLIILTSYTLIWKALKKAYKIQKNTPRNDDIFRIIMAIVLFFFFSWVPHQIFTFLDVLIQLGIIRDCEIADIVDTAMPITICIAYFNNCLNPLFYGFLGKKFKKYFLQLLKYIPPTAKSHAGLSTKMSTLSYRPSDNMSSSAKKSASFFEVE
T1 sequence (P25095 whole entry): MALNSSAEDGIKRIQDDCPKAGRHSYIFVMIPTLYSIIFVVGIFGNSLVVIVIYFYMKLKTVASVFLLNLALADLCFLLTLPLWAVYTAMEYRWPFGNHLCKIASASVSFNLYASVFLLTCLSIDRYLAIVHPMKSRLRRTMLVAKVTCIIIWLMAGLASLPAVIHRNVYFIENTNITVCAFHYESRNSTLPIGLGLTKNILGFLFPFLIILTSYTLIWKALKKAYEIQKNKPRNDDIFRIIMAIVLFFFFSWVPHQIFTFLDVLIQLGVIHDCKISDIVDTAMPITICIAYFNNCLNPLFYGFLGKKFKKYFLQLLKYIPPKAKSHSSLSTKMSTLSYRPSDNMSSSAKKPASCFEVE

[7] = Half life after oral administration in rat was determined; assay type: ADME, organism-based; conditions: in vivo; method in brief: as §1
[8] = biological target: Type-2 angiotensin II receptor (Sus scrofa); test: Displacement of [125I]-Ang II from pig uterus membrane angiotensin II type 2 (AT2) receptor
[9] = biological target: Mitogen-activated protein kinase 3 (Homo sapiens) (UniProt P27361); test: Concentration required to abolish MAPK activity in mouse neuroblastoma and rat glioma hybrid NG 108-15 cells; assay type: functional, cell-based
Sequence of Mitogen-activated protein kinase 3 (Homo sapiens) (P27361 whole entry): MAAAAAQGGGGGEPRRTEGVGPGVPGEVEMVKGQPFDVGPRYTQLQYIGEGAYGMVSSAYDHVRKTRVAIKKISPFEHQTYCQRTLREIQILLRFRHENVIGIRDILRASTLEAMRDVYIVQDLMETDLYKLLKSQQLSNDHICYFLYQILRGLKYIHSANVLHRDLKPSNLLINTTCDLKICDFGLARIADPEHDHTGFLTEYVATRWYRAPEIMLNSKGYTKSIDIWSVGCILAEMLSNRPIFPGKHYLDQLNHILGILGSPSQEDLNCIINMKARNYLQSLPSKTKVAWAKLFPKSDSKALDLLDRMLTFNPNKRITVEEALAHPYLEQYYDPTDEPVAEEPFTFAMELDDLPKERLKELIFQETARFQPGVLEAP

SMILES: CCCCOC(=O)NS(=O)(=O)c1sc(CC(C)C)cc1-c1ccc(Cn2ccnc2)cc1 [BULOXIBUTID]
Activity (Rattus norvegicus [1]): 0.03 mg/h/kg
bioavailability [2]: < 30%
Activity (NG108-15 [3]): 1 µM
Activity (NG108-15 [4]): > 0.1 nM
Activity (Rattus norvegicus [5]): 100 µM
Ki [6]: > 10000 nM
half-life [7]: 4 h

SMILES: CCCCOC(=O)NS(=O)(=O)c1sc(CC(C)C)cc1-c1ccc(Cn2c(CC)nc3c(C)cc(C)nc32)cc1
IC50 [6]: 1.1 nM
Ki [6]: 3.9 nM

SMILES: Cc1cc(Cn2cnc3c2C[C@@H](C(=O)O)N(C(=O)C(c2ccccc2)c2ccccc2)C3)ccc1N(C)C.O=C(O)C(F)(F)F.O=C(O)C(F)(F)F
Activity (Rattus norvegicus [1]): 0.3 mg/h/kg
Activity (Rattus norvegicus [5]): 150 µM
IC50 [6]: > 10000 nM

SMILES: CCCCOC(=O)NS(=O)(=O)c1sc(CC(C)C)cc1-c1ccc(Cn2c(CC)nc3ccccc32)cc1
Ki [6]: > 10000 nM

SMILES: CCCCOC(=O)NS(=O)(=O)c1ccc(Cc2cccc(OC)c2)cc1-c1ccc(Cn2c(CC)nc3c(C)cc(C)nc32)cc1
IC50 [8]: 101 nM
IC50 [6]: 1.4 nM

SMILES: COc1cccc(-c2cc(=O)c3ccccc3o2)c1N
Activity [9]: 10 µM

Next, values leading:

Ki [6]: > 10000 nM
SMILES: CCCCOC(=O)NS(=O)(=O)c1sc(CC(C)C)cc1Cc1ccc(-n2ccnc2)cc1

Ki [6]: 100 nM
SMILES: CCCCOC(=O)NS(=O)(=O)c1sc(CC(C)C)cc1-c1ccc(CC#N)cc1

Ki [6]: 500 nM
SMILES: CCCCOC(=O)NS(=O)(=O)c1sc(CC(C)C)cc1-c1ccc(Cn2cnc3ccccc32)cc1

Ki [6]: > 10000 nM
SMILES: CCCCOC(=O)NS(=O)(=O)c1sc(CC(C)C)cc1-c1ccc(Cn2cnc3cccnc32)cc1

Ki [6]: > 10000 nM
SMILES: CCCCOC(=O)NS(=O)(=O)c1sc(CC(C)C)cc1-c1ccc(C#N)cc1

Ki [6]: > 10000 nM
SMILES: CCCCOC(=O)NS(=O)(=O)c1sc(CC(C)C)cc1-c1ccc(Cn2ccnc2C)cc1

Ki [6]: > 10000 nM
SMILES: CCCCOC(=O)NS(=O)(=O)c1sc(CC(C)C)cc1Cc1ccc(C#N)cc1
